Measured values as given in ChEMBL document CHEMBL4261634, “Design and optimization of 2,3-dihydrobenzo[b][1,4]dioxine propanoic acids as novel GPR40 agonists with improved pharmacokinetic and safety profiles” (Bioorg Med Chem, 2018).
The source made the active and inactive calls. The calls are words filed in the database; no cut-off is given here.

Experiments:
[1] = biological target: T1, Free fatty acid receptor 1 (Homo sapiens, UniProt O14842); experiment: Agonist activity at human GPR40 expressed in human HEK293 cells assessed as increase in intracellular calcium flux after 10 mins by fluorescence assay; type: functional, cell-based
T1 sequence (O14842 whole entry): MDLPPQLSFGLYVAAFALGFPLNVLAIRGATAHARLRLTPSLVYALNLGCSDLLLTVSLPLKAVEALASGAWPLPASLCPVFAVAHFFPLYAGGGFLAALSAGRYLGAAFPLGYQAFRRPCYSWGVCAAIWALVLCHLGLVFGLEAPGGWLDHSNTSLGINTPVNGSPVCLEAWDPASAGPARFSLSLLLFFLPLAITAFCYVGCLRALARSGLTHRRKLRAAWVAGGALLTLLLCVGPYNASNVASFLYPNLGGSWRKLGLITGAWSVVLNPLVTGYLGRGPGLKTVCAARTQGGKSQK
Method in brief: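 Human GPR40 activity read by calcium mobilization to give EC50. Mean ± SD, n = 3.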

[2] = biological target: T1, Free fatty acid receptor 1; experiment: Agonist activity at human GPR40 expressed in human HEK293 cells assessed as increase in intracellular calcium flux after 10 mins by fluorescence assay relative to linoleic acid; type: functional, cell-based
Method in brief: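 Human GPR40 activity read by calcium mobilization to give EC50. Emax expressed relative to linoleic acid as 100%. Mean ± SD, n = 3.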

[3] = AUC (0 to t) in Sprague-Dawley rat at 10 mg/kg, po by LC-ESI-MS analysis; type: ADME, organism-based; conditions: in vivo
Method in brief: (§1)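 SD rats dosed orally (3 or 10 mg/kg) or by intravenous injection (1 mg/kg). Plasma PK parameters derived per route: Cmax, AUC0-t, Tmax, t1/2 and F after oral dosing; CL, AUC0-t, MRT, t1/2 and Vdss after iv dosing. Mean ± SD from three independent experiments (n = 3).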

[4] = system: Rattus norvegicus; experiment: Antidiabetic activity in Sprague-Dawley rat assessed as reduction in blood glucose AUC (0 to 120 mins) at 10 to 20 mg/kg, po administered 60 mins prior to glucose challenge by OGTT; type: functional, organism-based
Method in brief: (§2)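 OGTT in SD rats: compound given orally 60 min before a 3.0 g/kg glucose challenge. Blood glucose followed over time, and AUC0-60min or AUC0-120min calculated versus vehicle group. Mean ± SD, n = 8.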

[5] = system: Rattus norvegicus; experiment: Antidiabetic activity in Sprague-Dawley rat assessed as reduction in blood glucose excursion at 10 to 20 mg/kg, po administered 60 mins prior to glucose challenge by OGTT; type: functional, organism-based; method in brief: as §2
[6] = system: Rattus norvegicus; experiment: Antidiabetic activity in Sprague-Dawley rat assessed as reduction in blood glucose AUC (0 to 60 mins) at 10 to 20 mg/kg, po administered 60 mins prior to glucose challenge by OGTT; type: functional, organism-based; method in brief: as §2
[7] = Tmax in Sprague-Dawley rat at 10 mg/kg, po by LC-ESI-MS analysis; type: ADME, organism-based; conditions: in vivo; method in brief: as §1
[8] = Elimination half life in Sprague-Dawley rat at 10 mg/kg, po by LC-ESI-MS analysis; type: ADME, organism-based; conditions: in vivo, read-out: beta t1/2 (converted); method in brief: as §1
[9] = Cmax in Sprague-Dawley rat at 10 mg/kg, po by LC-ESI-MS analysis; type: ADME, organism-based; parameters: dose 10 mg/kg, route oral; conditions: in vivo; method in brief: as §1

| Structure (SMILES) | EC50 [1] | Emax [2] | further results |
| --- | --- | --- | --- |
| CC#C[C@@H](CC(=O)O)c1ccc(OC[C@H]2COc3ccc(S(C)(=O)=O)cc3O2)cc1 | 27200 nM | 55% |  |
| O=C(O)CCc1ccc(NCC2COc3ccc(Cl)cc3O2)cc1F (stereo unspecified) | 13600 nM | 69% |  |
| CC#C[C@@H](CC(=O)O)c1ccc(OC[C@H]2COc3ccc(C)cc3O2)cc1 | 120 nM | 78% | AUC(0-t) [3]: 65.2 µg·h/mL; Activity [4]: Active; Activity [5]: Active; Activity [6]: Active; Tmax [7]: 0.417 h; half-life [8]: 1.79 h; Cmax [9]: 23700 ng/mL |
| O=C(O)CC(c1ccc(OCC2COc3ccc(Cl)cc3O2)cc1)c1cnco1 (stereo unspecified) | 1030 nM | 63% |  |
| CC#C[C@@H](CC(=O)O)c1ccc(OC[C@H]2COc3cc(Br)c(Cl)cc3O2)cc1 | 200 nM | 82% |  |
| CC#C[C@@H](CC(=O)O)c1ccc(OC[C@H]2COc3ccc(OC(C)C)cc3O2)cc1 | 280 nM | 90% |  |
| CC#C[C@H](CC(=O)O)c1ccc(OC[C@H]2COc3ccc(Cl)cc3O2)cc1 | 3400 nM | 47% |  |
| CCOC(CC(=O)O)c1ccc(OCC2COc3ccc(Cl)cc3O2)cc1 (stereo unspecified) | 640 nM | 46% |  |
| CC#C[C@@H](CC(=O)O)c1ccc(OC[C@H]2COc3ccc(C(=O)N4CCOCC4)cc3O2)cc1 | > 50000 nM | 33% |  |
| CC#C[C@@H](CC(=O)O)c1ccc(OC[C@H]2COc3ccc(OC)cc3O2)cc1 | 130 nM | 91% |  |
| CC#C[C@@H](CC(=O)O)c1ccc(OC[C@H]2COc3ccccc3O2)cc1 | 90 nM | 70% | AUC(0-t) [3]: 275 µg·h/mL; Activity [4]: Active; Activity [5]: Active; Activity [6]: Active; Tmax [7]: 1.17 h; half-life [8]: 3.14 h; Cmax [9]: 36700 ng/mL |
| CC#C[C@H](CC(=O)O)c1ccc(OC[C@@H]2COc3ccc(Cl)cc3O2)cc1 | 5040 nM | 41% |  |
| CC#C[C@@H](CC(=O)O)c1ccc(OC[C@H]2COc3cc(Cl)c(Cl)cc3O2)cc1 | 150 nM | 33% |  |
| CC#C[C@@H](CC(=O)O)c1ccc(OC[C@H]2COc3ccc(Br)cc3O2)cc1 | 210 nM | 69% |  |
| Cn1ccnc1C(CC(=O)O)c1ccc(OCC2COc3ccc(Cl)cc3O2)cc1 (stereo unspecified) | 5880 nM | 68% |  |
| O=C(O)CCc1ccc(OCC2COc3ccc(Br)cc3O2)cc1F (stereo unspecified) | 2240 nM | 81% |  |
| COc1ccc2c(c1)OC(COc1ccc(CCC(=O)O)c(F)c1)CO2 (stereo unspecified) | 1470 nM | 80% |  |
| CC#C[C@@H](CC(=O)O)c1ccc(OC[C@H]2COc3ccc(C#N)cc3O2)cc1 | 2100 nM | 60% |  |
| Cn1nncc1C(CC(=O)O)c1ccc(OCC2COc3ccc(Cl)cc3O2)cc1 (stereo unspecified) | 3870 nM | 70% |  |
| CS(=O)(=O)CCCOc1ccc2c(c1)OC(COc1ccc(CCC(=O)O)c(F)c1)CC2 (stereo unspecified) | 36300 nM | 38% |  |
| CC#C[C@@H](CC(=O)O)c1ccc(OC[C@H]2COc3ccc(OC(F)(F)F)cc3O2)cc1 | 700 nM | 73% |  |
